In the library only some 2% were active in any assay of this set; here they are far more common.
S100A4 inh HTS = blocks human S100A4 binding to myosin IIA peptide; 360,000 tested, 0.14% active; S100A4/TAMRA-MyoIIA peptide fluorescence polarization; P26447; inhibition, % at 10.7 µM;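 active = mean inhibition of at least 70% across replicates, with every replicate also reaching that level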
Target sequence (P26447 whole entry, looked up): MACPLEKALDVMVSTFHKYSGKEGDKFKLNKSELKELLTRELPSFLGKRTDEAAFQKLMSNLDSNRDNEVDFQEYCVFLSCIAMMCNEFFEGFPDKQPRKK
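Test system: S100A4 monomer protein; Medium: HEPES pH 7.2 with CaCl2, KCl, NaCl, DTT, Triton; Probe or stimulus: TAMRA-labelled myosin IIA heavy-chain peptide probe, 5 nM; Doses: one dose per compound; Times: polarization read 5 min after assay mix addition, stable 5–60 min; Benchmarks: neutral control DMSO, positive control TFP.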
dFosB activator = enhances mouse delta FosB homodimer DNA binding; P13346; purified delta FosB, TAMRA-CDK5 oligo fluorescence polarization; percent of positive-control signal above neutral wells; activation, % at 25 µM; 340,000 tested, 0.99% active; AID 493131;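 active = mean activation above about 17%, with every replicate also reaching it, limit read from the data, passing the limit was not always enough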
CDK5 inh = blocks human CDK5/p35 kinase activity; AID 488839; Recombinant CDK5/p35, ADP-Glo luminescence, 60 min; Q00535+Q15078; inhibition, % at 10 µM; 330,000 tested, 0.01% active;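 active = highest replicate inhibition of at least 50% and at least 75% of replicates reaching 50%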;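 note: plate controls were DMSO neutral control for no effect and GW8510 at 10 µM for full effect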
Target sequence (Q00535 whole entry, looked up): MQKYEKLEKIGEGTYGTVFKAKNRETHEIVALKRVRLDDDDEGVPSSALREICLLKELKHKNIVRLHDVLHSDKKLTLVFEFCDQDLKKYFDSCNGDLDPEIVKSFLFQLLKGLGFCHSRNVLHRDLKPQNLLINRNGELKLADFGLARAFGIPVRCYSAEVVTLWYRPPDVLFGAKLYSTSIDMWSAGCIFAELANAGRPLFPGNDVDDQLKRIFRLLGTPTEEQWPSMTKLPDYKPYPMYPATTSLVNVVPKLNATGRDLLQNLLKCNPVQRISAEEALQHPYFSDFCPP
Target sequence (Q15078 whole entry, looked up): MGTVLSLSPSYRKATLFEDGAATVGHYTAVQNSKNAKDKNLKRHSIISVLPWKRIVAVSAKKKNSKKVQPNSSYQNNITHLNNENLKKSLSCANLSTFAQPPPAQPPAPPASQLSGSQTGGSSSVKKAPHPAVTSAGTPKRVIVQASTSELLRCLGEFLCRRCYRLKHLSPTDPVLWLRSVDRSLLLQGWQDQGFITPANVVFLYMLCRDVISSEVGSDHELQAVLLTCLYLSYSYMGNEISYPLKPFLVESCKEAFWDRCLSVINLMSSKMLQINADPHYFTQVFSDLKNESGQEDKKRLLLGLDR
CAL PDZ FP-1 = blocks peptide binding to the human CAL PDZ domain; Q9HD26; purified CAL PDZ, TMR-peptide fluorescence polarization, 1 h; inhibition, % at 24.9 µM; 300,000 tested, 0.92% active; AID 602252;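 active = mean inhibition of at least 30% with at least half of replicates also reaching 30%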;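 note: 0% = DMSO neutral control and 100% = excess unlabeled competitor peptide PRC23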
CAL PDZ FP-2 = inhibitors of human CAL PDZ peptide binding. purified CAL PDZ, TMR-peptide fluorescence polarization, 1 h. inhibition, % at 20 µM. 330,000 tested, 0.02% active. AID 504414. Q9HD26;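 active = highest replicate inhibition of at least 40%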;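 note: plate controls were DMSO neutral control wells for no effect and unlabeled competitor peptide control wells for full effect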
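Assay system – tagged CAL PDZ protein CerCALP, purified · Timing – 1 h at RT · Compound – single point, 20 µM · Measured by – fluorescence polarization from S- and P-plane intensities, G-factor corrected · Evaluation – inhibition from polarization loss · Probe or stimulus – TMR reporter peptide T*-PRC34 · Buffer or medium – pH 7.4 phosphate-saline buffer, reducing agent, detergent, IgG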
Statin myotox sup = suppressors of simvastatin-induced myotoxicity in C2C12 myotubes; ATP luminescence, 48 h; scaled: DMSO 0, geranylgeraniol control 100; rescue of ATP level, % at 7.49 µM; 330,000 tested, 0.78% active;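 active = mean ATP rescue above about 67%, or every replicate alone reaching that limit, limit read from the data, passing the limit was not always enough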;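 note: myotubes were challenged with 10 µM simvastatin during compound exposure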
The depositor's hits bear a star; ? = inconclusive; / = no result shown.

SMILES	S100A4 inh HTS	dFosB activator	CDK5 inh	CAL PDZ FP-1	CAL PDZ FP-2	Statin myotox sup
Cc1onc(-c2ccccc2Cl)c1C(=O)N1CC(C)OC(C)C1 (stereo unspecified)	-4.1	-10.6	-0.6	-0.1	-1.6	19.4
CN1c2ccc(-c3cccc(C#N)c3)cc2[C@H]2[C@H](CCN2S(=O)(=O)c2ccccc2F)[C@H]1CO	122.7*	/	/	/	/	-1.1
COc1cccc(CNC(=O)CCNS(=O)(=O)c2cccc3nonc23)c1	1.7	-3.6	0.3	5.5	-0.4	-6.8
CO[C@@H]1CN(C)C(=O)c2ccc(NS(=O)(=O)c3ccc(C)cc3)cc2OC[C@H](C)N(C)C[C@H]1C	-3.7	/	/	/	/	1.4
COc1ccc(CC(NC(C)=O)C(=O)NC2CCN(C(=O)c3ccc([N+](=O)[O-])cc3)CC2)cc1OC (stereo unspecified)	1.4	-2.6	1.0	76.6*	16.3	36.6
Cc1ccc(CNS(=O)(=O)c2ccc(F)c(F)c2)n1C	-0.4	3.9	-0.7	-0.8	0.8	5.6
O=C(Nc1ccc(C(F)(F)F)cc1)c1csc(-c2ccncc2)n1	-17.2	-20.4	17.7	1.3	-2.3	/
C=C(C)C(=O)OCCCCCCOc1ccc(C(=O)O)cc1	/	1.1	0.3	-7.0	-3.3	97.0*
O=c1[nH]ncc(N/N=C\c2cccnc2)c1Cl	1.0	-11.0	0.2	-6.0	-0.6	/
Cc1ccc(C(C(=O)NC(C)(C)C)N(CC2CCCO2)C(=O)Cn2nnc(-c3ccc(C)o3)n2)cc1 (stereo unspecified)	/	-0.9	-0.4	-4.7	0.3	/
O=S(=O)(CC(O)CS(=O)(=O)c1ccc(Cl)cc1)c1ccccc1 (stereo unspecified)	2.8	3.7	-0.7	41.6*	0.2	/
c1ccc(Nc2nc(N3CCCC3)nc(N3CCOCC3)n2)cc1	-1.5	-3.5	-0.7	-3.0	0.5	1.3
Cc1cc(C(=O)COC(=O)C2CCN(C(=O)c3ccc(Cl)cc3)CC2)c(C)n1CC1CCCO1 (stereo unspecified)	-3.7	-4.7	0.0	66.5*	5.6	/
O=C(OCC(=O)N1CCOCC1)c1ccccc1SCC(=O)N1CCCC1	/	5.8	0.9	1.8	-1.0	118.4*
COc1ccc(CC(=O)NC2CCN(CC(=O)N3CCCc4ccccc43)CC2)cc1OC	/	-6.4	0.3	-2.5	-0.7	-6.7
COc1ccc(C(=O)C2CCCN(C(=O)c3ccoc3C)C2)cc1F (stereo unspecified)	0.6	-8.0	-0.4	119.4*	/	41.3
C[C@H]1CN([C@@H](C)CO)C(=O)c2cc(NC(=O)Nc3ccc4c(c3)OCO4)ccc2O[C@H]1CN(C)Cc1ccc(C(F)(F)F)cc1	7.1	/	/	/	/	/
COc1ccccc1C(=O)NNC(=O)c1ccc(F)cc1	4.6	7.0	3.0	4.8	-2.0	/
Cc1ccc(C(=O)CCC(=O)N2CCN(c3ccc(F)cc3)CC2)cc1	-2.0	2.6	1.6	-0.8	-0.6	-6.2
Cc1ccc(C)c(NC(=S)N/N=C2\CCc3ccccc32)c1	-1.8	-6.3	-3.0	-1.7	-2.8	-11.7
Cc1ccc(NC(=O)Cn2cc(C=O)c3ccccc32)cc1C	5.9	20.1*	1.1	-2.0	/	18.6
CC1CCN(S(=O)(=O)c2ccc(NC(=O)Cn3nnc(-c4ccccc4)n3)cc2)CC1	/	?	-0.3	-2.3	-0.8	11.7
O=C1C(=O)N(c2ccc(O)cc2)C(c2ccccc2[N+](=O)[O-])/C1=C(\O)c1ccccc1 (stereo unspecified)	-18.8	-7.9	-2.2	-0.8	-2.3	0.0
O=C(COc1ccc(Br)cc1)Nc1ccc(NC(=O)c2ccccc2)cc1	-6.0	24.9*	1.2	1.8	-0.5	/
C[C@@H]1CCCCO[C@H](CN(C)C(=O)c2ccccc2)[C@@H](C)CN([C@H](C)CO)C(=O)c2cc(NC(=O)NC3CCCCC3)ccc2O1	-2.9	/	/	/	/	4.8
SMILES	S100A4 inh HTS	dFosB activator	CDK5 inh	CAL PDZ FP-1	CAL PDZ FP-2	Statin myotox sup
COC(=O)c1[nH]c2cc(OC)ccc2c1N=CN(C)C	5.8	7.7	0.7	-1.6	-0.8	/
COC(=O)/C=C1/SC(=Nc2ccc(Cl)c(Cl)c2)NC1=O	-2.0	/	/	/	/	/
COC(=O)c1c(NC(=O)CS(=O)(=O)c2ccccc2)sc(C)c1C	-2.4	-10.4	-0.4	45.3*	-2.3	/
O=C(C[C@H]1C[C@@H]2c3cc(NC(=O)C4CCOCC4)ccc3O[C@@H]2[C@@H](CO)O1)NCc1ccccc1	-3.2	/	/	/	/	3.4
O=C(CC(F)(F)F)N1C[C@@H]2[C@H](c3ccccc31)[C@@H](CO)N2CC1CCOCC1	90.1*	/	/	/	/	-19.3
Cn1ncc(C#N)c1/N=C/N1CCOCC1	/	2.9	-0.7	-3.0	-1.9	117.3*
O=c1cc(-c2ccncc2)oc2ccccc12	/	4.1	2.1	/	-0.9	115.1*
COC(=O)C1(C(=O)OC)CCCCN(S(=O)(=O)c2ccc(C)cc2)CCC1	6.9	/	/	/	/	/
COc1ccc(CNC/C=C/c2ccccc2)cc1	-2.2	3.1	-0.3	-1.0	-1.5	-0.6
CC1N(C)c2cc(NC(=O)c3ccco3)ccc2C1(C)C (stereo unspecified)	179.6*	144.6*	-1.2	-193.4	-37.9	/
Cc1cc(C)n(Cc2ccc(C(=O)NCCC3=CCCCC3)o2)n1	/	-4.7	-0.6	-2.0	0.0	/
O=C(CCCn1c(=S)[nH]c2cc3c(cc2c1=O)OCO3)NCc1cccc(Cl)c1	-2.9	9.0	0.9	-7.4	-0.2	-49.4
Cn1c(=O)[nH]c(=O)c2c1nc(CN1CCN(c3cccc(Cl)c3)CC1)n2CCc1ccccc1	5.3	8.4	-3.1	1.3	-3.2	92.4*
O=C(C(c1ccccc1)c1ccccc1)N1CCN(Cc2ccccn2)CC1	/	-1.0	2.1	30.6*	-0.5	/
Cc1nc(CSc2ccc(Cl)cc2)cc(N2CC(C)OC(C)C2)n1 (stereo unspecified)	2.5	-3.4	1.0	-0.9	0.5	107.3*
O=C(NCCCN1CCCC1=O)c1cc2nc(-c3ccco3)cc(C(F)(F)F)n2n1	1.8	-9.1	0.3	57.7*	0.4	0.0
COCC(=O)N1C[C@H]2[C@@H](c3ccccc31)[C@H](CO)N2C(=O)Nc1ccccc1F	4.8	/	/	/	/	-3.9
COc1ccc(C(=O)Nc2ccccc2-c2nnn(CC(=O)NCc3ccco3)n2)cc1	/	-6.9	-0.3	-2.0	/	-13.0
O=C(OCc1nc2ccccc2s1)c1cnccn1	/	-1.4	-0.1	-2.1	0.3	132.1*
COc1ccc(-n2cnnc2SCc2ncc(-c3ccccc3)o2)cc1	/	-4.1	-1.7	-2.3	-1.6	19.8
CC1(C)CC2CC(C)(CN2C(=O)CCCN2C(=O)c3ccccc3C2=O)C1 (stereo unspecified)	/	2.7	0.5	-4.0	-0.3	-11.8
Cc1nn(CC(=O)Nc2ccc3c(c2)nc(CCN2CCCCC2)n3C)c(=O)c2ccccc12	-2.8	3.6	-0.5	/	-1.6	30.8
CSc1cccc(NC(=S)Nc2ccc(F)cc2)c1	-5.2	-7.9	2.3	0.1	-0.7	-4.2
CN(C)c1ccc2nc3c(=O)[nH]c(=O)nc-3n(CC(O)C(O)C(O)CO)c2c1 (stereo unspecified)	?	116.7*	5.4	/	-8.1	7.7
C[C@@H]1CN([C@H](C)CO)C(=O)c2cccc(NC(=O)Nc3ccc(F)cc3)c2O[C@H]1CN(C)Cc1ccccc1	-2.6	/	/	/	/	72.0*
CC(OC(=O)c1ccc(Cl)c([N+](=O)[O-])c1)C(=O)N1CCN(Cc2ccccc2)CC1 (stereo unspecified)	0.4	-10.8	0.2	146.9*	-0.3	-4.1
CC(C(=O)O)c1cccc(C(=O)c2ccccc2)c1 (stereo unspecified)	-7.1	-0.4	-0.5	32.4*	-0.2	-5.5
